From ChEMBL document CHEMBL4393678, “Novel Tetrahydroquinazolinamines as Selective Histamine 3 Receptor Antagonists for the Treatment of Obesity” (J Med Chem, 2019)
The source made the active and inactive calls. The calls are words filed in the database; no cut-off is given here.

How the values were obtained:
[1] = Ratio of AUClast in C57BL/6J mouse brain to AUClast in C57BL/6J mouse serum; type: ADME
Procedure, shortened: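 Male C57BL/6J mice (6–8 weeks) were fasted 12–16 h, then given a single oral dose of 20 mg/kg as a 2.5 mg/mL suspension in 1% gum acacia/water (n=5 per time point). Serum and brain (homogenised 1:6 in PBS) were sampled up to 24 h. Parent and demethylated metabolite were measured by LC-MS/MS (range 0.25–200 ng/mL). AUC ran to the last observation.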

[2] = Half life in C57BL/6J mouse serum assessed as 4-(2-Amino-8-methyl-5,6,7,8-tetrahydroquinazolin-4-yl)phenol level at 20 mg/kg, po by LC-MS/MS analysis; type: ADME, organism-based; details: in vivo
Procedure, shortened: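 Male C57BL/6J mice (6-8 weeks, 20 ± 5 g) fasted overnight (12-16 h) got a single 20 mg/kg oral dose as 2.5 mg/mL suspension in 1% w/v gum acacia; n=5 per time point. Serum and brain (PBS homogenate 1:6 w/v) sampled up to 24 h. Parent and demethylated metabolite quantified by LC-MS/MS after liquid-liquid extraction (C18, MRM, phenacetin internal standard; linear 0.25-200 ng/mL). Two-compartment open model fit.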

[3] = target: D(1A) dopamine receptor (Homo sapiens) (UniProt P21728); assay: Agonist activity at Gs-coupled D1 receptor (unknown origin) expressed in HEK293T cells assessed as inhibition of forskolin-stimulated cAMP accumulation preincubated for 10 to 15 followed by forskolin-stimulation by Glo-sensor assay; type: functional, cell-based
[4] = target: T1, Muscarinic acetylcholine receptor M5 (Homo sapiens) (UniProt P08912); assay: Agonist activity at M5R (unknown origin) expressed in HEK293 cells harboring luc2P/NFAT-RE plasmid at 10 uM after 6 to 8 hrs by luciferase reporter gene assay; type: cell-based
T1 sequence (whole entry): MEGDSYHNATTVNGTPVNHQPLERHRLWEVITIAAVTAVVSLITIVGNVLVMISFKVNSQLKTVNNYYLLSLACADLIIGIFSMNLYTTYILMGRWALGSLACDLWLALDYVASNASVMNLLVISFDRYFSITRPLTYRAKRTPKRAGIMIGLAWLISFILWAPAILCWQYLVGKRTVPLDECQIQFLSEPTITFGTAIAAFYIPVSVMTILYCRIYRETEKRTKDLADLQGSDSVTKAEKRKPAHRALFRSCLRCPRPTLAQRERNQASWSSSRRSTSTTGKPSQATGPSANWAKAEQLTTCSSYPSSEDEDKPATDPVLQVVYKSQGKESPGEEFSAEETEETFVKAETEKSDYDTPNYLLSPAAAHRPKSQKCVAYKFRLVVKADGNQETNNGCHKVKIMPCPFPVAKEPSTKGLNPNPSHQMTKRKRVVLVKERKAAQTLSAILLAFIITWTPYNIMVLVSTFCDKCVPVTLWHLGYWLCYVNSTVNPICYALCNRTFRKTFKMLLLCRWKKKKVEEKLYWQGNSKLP
Procedure, shortened: (§1)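 NFAT-RE luciferase assay in HEK293T cells transiently co-transfected with luc2P/NFAT-RE plasmid and receptor plasmid. Cells plated in DMEM and incubated overnight at 37 °C, 5% CO₂. Compounds and reference ligands applied for 6-8 h. Luciferase read after adding Bright-Glo substrate (1 mg/ml final).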

[5] = target: D(1B) dopamine receptor (Homo sapiens) (UniProt P21918); assay: (§2) Antagonist activity at Gs-coupled D5 receptor (unknown origin) expressed in HEK293T cells assessed as reduction in histamine-induced inhibition of forskolin-stimulated cAMP accumulation preincubated for 10 to 15 followed by histamine addition for 10 mins and subsequent forskolin-stimulation by Glo-sensor assay; type: functional, cell-based
[6] = target: Histamine H1 receptor (Homo sapiens) (UniProt P35367); assay: Agonist activity at H1R (unknown origin) expressed in HEK293 cells harboring luc2P/NFAT-RE plasmid at 10 uM after 6 to 8 hrs by luciferase reporter gene assay; type: cell-based; procedure, shortened: as §1
[7] = target: D(2) dopamine receptor (Homo sapiens) (UniProt P14416); assay: as §2, with “Gi-coupled D2” for “Gs-coupled D5”; type: functional, cell-based
Mus musculus [8] = assay: Anti-obesity activity in high fat diet-induced obese C57BL/6J mouse model assessed as change in blood TG level at 10 to 20 mg/kg, po measured after 6 weeks; type: functional, organism-based
Procedure, shortened: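 At the end of treatment (six weeks HFD, four weeks db/db), mice euthanized with avertin 350 mg/kg. Blood taken by cardiac puncture into 3.8% sodium citrate. Plasma separated at 4000 rpm and stored at -80 °C. TG, TC, HDLc and LDLc measured on a bio-analyzer.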

[9] = target: Kappa-type opioid receptor (Homo sapiens) (UniProt P41145); assay: Agonist activity at Gi-coupled KOR (unknown origin) expressed in HEK293T cells assessed as inhibition of forskolin-stimulated cAMP accumulation preincubated for 10 to 15 followed by forskolin-stimulation by Glo-sensor assay; type: functional, cell-based
[10] = target: Histamine H1 receptor (Homo sapiens) (UniProt P35367); assay: Antagonist activity at H1R (unknown origin) expressed in HEK293 cells harboring luc2P/NFAT-RE plasmid at 10 uM after 6 to 8 hrs by luciferase reporter gene assay; type: cell-based; procedure, shortened: as §1
[11] = target: T2, Muscarinic acetylcholine receptor M1 (Homo sapiens) (UniProt P11229); assay: Agonist activity at M1R (unknown origin) expressed in HEK293 cells harboring luc2P/NFAT-RE plasmid at 10 uM after 6 to 8 hrs by luciferase reporter gene assay; type: cell-based; procedure, shortened: as §1
T2 sequence (whole entry): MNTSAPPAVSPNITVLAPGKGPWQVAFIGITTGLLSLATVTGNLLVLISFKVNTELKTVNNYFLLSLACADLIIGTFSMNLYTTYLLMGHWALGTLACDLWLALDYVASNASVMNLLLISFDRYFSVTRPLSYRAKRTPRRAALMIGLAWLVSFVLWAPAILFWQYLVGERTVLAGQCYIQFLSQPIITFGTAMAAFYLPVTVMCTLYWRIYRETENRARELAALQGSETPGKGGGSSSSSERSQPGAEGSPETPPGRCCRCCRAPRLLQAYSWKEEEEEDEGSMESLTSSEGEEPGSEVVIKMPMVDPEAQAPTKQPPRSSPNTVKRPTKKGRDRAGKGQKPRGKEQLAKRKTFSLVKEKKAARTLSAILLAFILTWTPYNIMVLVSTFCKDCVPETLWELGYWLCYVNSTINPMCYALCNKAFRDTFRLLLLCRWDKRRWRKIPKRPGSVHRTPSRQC

Mus musculus [12] = assay: Anorexic effect in high fat diet-induced obese C57BL/6J mouse model assessed as reduction in cumulative food intake at 10 mg/kg, po pretreated for 30 mins followed by food addition measured after 4 hrs relative to control; type: functional; design: scale not given: the % may be the effect or the level left
Procedure, shortened: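 Male C57BL/6J mice on high-fat diet, starved 12 h (8 am–8 pm) with water available, housed singly. Oral dose in 5% gum acacia in normal saline, vehicle group alongside. Food given 30 min after dosing, and cumulative intake measured over the 4 h night phase (9 pm–1 am). One-way ANOVA with Newman-Keuls test.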

[13] = target: Histamine H4 receptor (Homo sapiens) (UniProt Q9H3N8); assay: Agonist activity at recombinant human Gi-coupled H4 receptor expressed in HEK293T cells assessed as inhibition of forskolin-stimulated cAMP accumulation at 10 uM preincubated for 10 to 15 followed by forskolin-stimulation by Glo-sensor assay; type: functional, cell-based
Chain of Histamine H4 receptor (Homo sapiens) (Q9H3N8 whole entry): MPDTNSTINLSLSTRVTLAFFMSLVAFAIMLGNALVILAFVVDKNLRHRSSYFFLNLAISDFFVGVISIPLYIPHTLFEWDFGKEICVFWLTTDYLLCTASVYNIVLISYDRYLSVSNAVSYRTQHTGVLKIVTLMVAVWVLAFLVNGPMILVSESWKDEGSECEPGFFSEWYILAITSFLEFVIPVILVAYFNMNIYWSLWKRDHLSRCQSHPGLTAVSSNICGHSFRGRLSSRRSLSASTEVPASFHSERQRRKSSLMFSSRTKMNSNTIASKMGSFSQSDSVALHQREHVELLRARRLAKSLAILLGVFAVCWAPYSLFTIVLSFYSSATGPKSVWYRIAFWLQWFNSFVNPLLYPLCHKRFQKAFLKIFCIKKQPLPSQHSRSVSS

Chain of Histamine H1 receptor (Homo sapiens) (P35367 whole entry): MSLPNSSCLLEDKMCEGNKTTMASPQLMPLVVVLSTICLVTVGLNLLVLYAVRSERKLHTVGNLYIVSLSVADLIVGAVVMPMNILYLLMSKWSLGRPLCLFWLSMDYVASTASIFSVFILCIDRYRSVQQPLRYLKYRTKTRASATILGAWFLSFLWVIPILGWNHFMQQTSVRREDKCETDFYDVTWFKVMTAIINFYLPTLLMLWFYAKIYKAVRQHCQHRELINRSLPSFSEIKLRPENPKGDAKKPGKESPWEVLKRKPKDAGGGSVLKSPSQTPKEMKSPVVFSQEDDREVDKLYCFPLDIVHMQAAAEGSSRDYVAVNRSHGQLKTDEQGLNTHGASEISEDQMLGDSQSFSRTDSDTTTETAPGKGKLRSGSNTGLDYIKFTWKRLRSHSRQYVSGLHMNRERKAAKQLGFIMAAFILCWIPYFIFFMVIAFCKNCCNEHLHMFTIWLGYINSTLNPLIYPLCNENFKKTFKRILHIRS
Chain of D(1B) dopamine receptor (Homo sapiens) (P21918 whole entry): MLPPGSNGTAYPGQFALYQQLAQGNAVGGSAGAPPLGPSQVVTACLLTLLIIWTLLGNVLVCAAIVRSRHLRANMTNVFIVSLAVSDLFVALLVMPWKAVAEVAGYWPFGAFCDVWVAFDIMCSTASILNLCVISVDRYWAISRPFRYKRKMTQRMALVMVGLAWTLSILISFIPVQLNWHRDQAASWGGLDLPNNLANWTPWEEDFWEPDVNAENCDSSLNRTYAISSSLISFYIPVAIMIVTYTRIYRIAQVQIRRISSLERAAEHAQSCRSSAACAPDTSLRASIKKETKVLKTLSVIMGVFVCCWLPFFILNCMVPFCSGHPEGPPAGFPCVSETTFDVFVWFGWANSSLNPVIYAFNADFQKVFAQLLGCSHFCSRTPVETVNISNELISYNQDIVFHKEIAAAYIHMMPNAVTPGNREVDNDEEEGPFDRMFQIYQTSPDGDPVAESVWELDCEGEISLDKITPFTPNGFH
Chain of D(1A) dopamine receptor (Homo sapiens) (P21728 whole entry): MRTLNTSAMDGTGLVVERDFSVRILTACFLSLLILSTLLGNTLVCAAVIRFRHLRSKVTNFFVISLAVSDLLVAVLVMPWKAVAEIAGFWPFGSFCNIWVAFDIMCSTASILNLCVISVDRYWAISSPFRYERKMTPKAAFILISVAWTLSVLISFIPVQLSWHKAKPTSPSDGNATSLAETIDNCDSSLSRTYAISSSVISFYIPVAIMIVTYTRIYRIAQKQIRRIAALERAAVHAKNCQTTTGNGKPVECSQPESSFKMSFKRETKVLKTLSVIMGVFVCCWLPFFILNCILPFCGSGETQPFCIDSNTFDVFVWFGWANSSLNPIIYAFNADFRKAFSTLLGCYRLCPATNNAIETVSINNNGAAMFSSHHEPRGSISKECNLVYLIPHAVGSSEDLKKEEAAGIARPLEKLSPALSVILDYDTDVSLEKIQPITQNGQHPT
Chain of D(2) dopamine receptor (Homo sapiens) (P14416 whole entry): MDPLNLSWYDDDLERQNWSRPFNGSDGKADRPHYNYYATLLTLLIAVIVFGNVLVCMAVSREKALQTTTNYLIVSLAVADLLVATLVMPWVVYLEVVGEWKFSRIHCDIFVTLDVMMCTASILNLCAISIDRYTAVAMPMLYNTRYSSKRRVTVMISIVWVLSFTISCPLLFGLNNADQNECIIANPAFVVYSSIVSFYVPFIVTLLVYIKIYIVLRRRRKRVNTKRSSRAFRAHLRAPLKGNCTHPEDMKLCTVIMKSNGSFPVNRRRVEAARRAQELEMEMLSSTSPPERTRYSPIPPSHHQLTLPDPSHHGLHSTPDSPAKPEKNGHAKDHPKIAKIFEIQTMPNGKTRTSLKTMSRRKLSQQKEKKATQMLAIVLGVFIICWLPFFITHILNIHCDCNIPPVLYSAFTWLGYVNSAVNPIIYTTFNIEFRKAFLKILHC
Chain of Kappa-type opioid receptor (Homo sapiens) (P41145 whole entry): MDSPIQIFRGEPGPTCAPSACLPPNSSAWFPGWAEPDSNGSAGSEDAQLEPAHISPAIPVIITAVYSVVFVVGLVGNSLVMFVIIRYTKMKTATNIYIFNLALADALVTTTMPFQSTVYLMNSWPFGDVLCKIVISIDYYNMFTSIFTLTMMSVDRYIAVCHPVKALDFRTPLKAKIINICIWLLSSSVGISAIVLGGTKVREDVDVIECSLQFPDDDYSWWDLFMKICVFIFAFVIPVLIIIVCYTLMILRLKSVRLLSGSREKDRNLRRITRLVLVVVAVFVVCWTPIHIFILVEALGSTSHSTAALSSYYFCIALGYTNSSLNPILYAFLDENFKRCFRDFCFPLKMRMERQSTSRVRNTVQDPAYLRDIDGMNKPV

COc1ccc(-c2nc(N)nc3c2CCCC3C)cc1 (racemic)
Ratio AUC [1]: 16.2%
t1/2 [2]: 2.1 h
inhibition [3]: inactive
Activity [4]: inactive
inhibition [5]: inactive
Activity [6]: inactive
inhibition [7]: inactive
Activity (Mus musculus [8]): inactive
inhibition [9]: inactive
inhibition [10]: inactive
Activity [11]: inactive
Activity (Mus musculus [12]): 26%
Activity [13]: inactive
